Source: ChEMBL document CHEMBL4342468, “Evolution of a 4-Benzyloxy-benzylamino Chemotype to Provide Efficacious, Potent, and Isoform Selective PPARα Agonists as Leads for Retinal Disorders” (J Med Chem, 2020)

Tests used:
hERG (KCNH2) = hERG (KCNH2) (Homo sapiens, UniProt Q12809); assay: Inhibition of human ERG stably expressed in CHOK1 cells assessed as tail current amplitude at 10 uM incubated for 5 mins measured after deploarization to +20 mV for 2s followed by 1s pulse to -40 mV with holding potential of -80 mV by Qpatch clamp assay relative to control; type: cell-based; conditions: CHO-K1 cells stably expressing human ERG
Outline: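 Whole-cell automated patch clamp at room temperature on CHO-K1 cells stably carrying human hERG cDNA. Holding potential -80 mV; tail current evoked by 2 s step to +20 mV then 1 s to -40 mV.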

[1] = target: T1, Peroxisome proliferator-activated receptor alpha (Homo sapiens, UniProt Q07869); assay: Binding affinity to PPARalpha in human MIO-M1 cells assessed as increase in thermal stability preincubated for 3 hrs followed by exposure to 45.5 degree C for 10 mins by CETSA; type: cell-based
T1 sequence (Q07869 whole entry): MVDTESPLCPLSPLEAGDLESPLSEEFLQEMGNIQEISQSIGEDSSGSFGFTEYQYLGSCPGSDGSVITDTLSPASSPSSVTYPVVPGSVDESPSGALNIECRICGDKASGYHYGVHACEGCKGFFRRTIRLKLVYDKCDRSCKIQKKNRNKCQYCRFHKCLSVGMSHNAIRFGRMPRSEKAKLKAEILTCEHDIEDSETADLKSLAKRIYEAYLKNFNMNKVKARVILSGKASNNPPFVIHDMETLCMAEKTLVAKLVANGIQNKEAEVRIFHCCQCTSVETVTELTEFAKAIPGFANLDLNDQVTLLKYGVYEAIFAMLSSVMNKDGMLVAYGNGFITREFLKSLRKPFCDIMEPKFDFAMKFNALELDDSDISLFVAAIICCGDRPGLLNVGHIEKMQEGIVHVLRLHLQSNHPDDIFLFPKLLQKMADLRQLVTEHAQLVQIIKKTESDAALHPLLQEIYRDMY
Outline: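 Human retinal Müller glial MIO-M1 cells grown in DMEM with 10% FBS. They were then heated at Tagg(75) for 10 min. Lysis used cold PBS with 0.1% Triton X-100 and protease inhibitors, and unstable protein was removed by centrifugation. Soluble PPARα was quantified by anti-PPARα immunoblot, normalized to loading control, and EC50 fitted. Single experiment, duplicate.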

[2] = Stability in human pooled liver microsomes preincubated for 5 mins prior to addition of NADPH-regenerating system and measured up to 60 mins by HPLC-MS/MS analysis; type: ADME, Microsome; conditions: 1 h
Outline: (§1)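 Compound pre-incubated 5 min at 37 °C with pooled liver microsomes in phosphate buffer, pH 7.4. NADPH-generating system then added; samples taken at 0, 15, 30, 45 and 60 min and quenched in acetonitrile/methanol. […] References: propranolol, imipramine, verapamil, terfenadine. Run in duplicate.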

[3] = target: T1, Peroxisome proliferator-activated receptor alpha
[4] = Stability in Sprague Dawley rat pooled liver microsomes preincubated for 5 mins prior to addition of NADPH-regenerating system and measured up to 60 mins by HPLC-MS/MS analysis; type: ADME, Microsome; conditions: 1 h; outline: as §1
[5] = target: T2, Peroxisome proliferator-activated receptor alpha (Homo sapiens) (UniProt Q07869); assay: Binding affinity to His tagged PPARalpha LBD (unknown origin) expressed in Escherichia coli Rosetta (DE3) assessed as change in entropy at 25 degree C by isothermal titration calorimetry
T2 sequence (whole entry): T1 sequence (Q07869 whole entry)

[6] = Half life in Sprague Dawley rat pooled liver microsomes preincubated for 5 mins prior to addition of NADPH-regenerating system and measured up to 60 mins by HPLC-MS/MS analysis; type: ADME, Microsome; conditions: 1 h
[7] = target: T3, Peroxisome proliferator-activated receptor delta (Homo sapiens, UniProt Q03181); assay: Agonist activity at human PPARdelta expressed in nonhuman mammalian cells assessed as increase in receptor transcriptional activity incubated for 22 to 24 hrs by luciferase reporter gene assay; type: cell-based
T3 sequence (Q03181 whole entry): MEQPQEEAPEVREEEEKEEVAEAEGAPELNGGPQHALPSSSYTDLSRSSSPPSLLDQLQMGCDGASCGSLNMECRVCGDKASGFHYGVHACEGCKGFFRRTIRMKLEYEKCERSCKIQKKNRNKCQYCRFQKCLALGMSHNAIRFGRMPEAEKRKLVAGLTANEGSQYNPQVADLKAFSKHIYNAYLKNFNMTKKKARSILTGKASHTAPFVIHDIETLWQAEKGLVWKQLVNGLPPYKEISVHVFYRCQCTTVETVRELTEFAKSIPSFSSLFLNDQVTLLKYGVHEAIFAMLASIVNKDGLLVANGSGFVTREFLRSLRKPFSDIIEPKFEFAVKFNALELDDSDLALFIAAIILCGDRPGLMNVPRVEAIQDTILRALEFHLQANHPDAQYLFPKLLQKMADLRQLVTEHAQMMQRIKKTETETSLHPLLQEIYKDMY

[8] = Toxicity in STZ-induced diabetic retinopathy Brown Norway rat model assessed as liver weight at 25 mg/kg, ip administered daily for 4 weeks starting at 2 weeks post STZ challenge relative to body weight (reference value: 4.36 +/- 0.37%); type: organism-based; conditions: in vivo
[9] = Half life in human pooled liver microsomes preincubated for 5 mins prior to addition of NADPH-regenerating system and measured up to 60 mins by HPLC-MS/MS analysis; type: ADME, Microsome; conditions: 1 h
[10] = target: T4, Peroxisome proliferator-activated receptor gamma (Homo sapiens, UniProt P37231); assay: Agonist activity at human PPARgamma expressed in nonhuman mammalian cells assessed as increase in receptor transcriptional activity incubated for 22 to 24 hrs by luciferase reporter gene assay; type: cell-based
T4 sequence (P37231 whole entry): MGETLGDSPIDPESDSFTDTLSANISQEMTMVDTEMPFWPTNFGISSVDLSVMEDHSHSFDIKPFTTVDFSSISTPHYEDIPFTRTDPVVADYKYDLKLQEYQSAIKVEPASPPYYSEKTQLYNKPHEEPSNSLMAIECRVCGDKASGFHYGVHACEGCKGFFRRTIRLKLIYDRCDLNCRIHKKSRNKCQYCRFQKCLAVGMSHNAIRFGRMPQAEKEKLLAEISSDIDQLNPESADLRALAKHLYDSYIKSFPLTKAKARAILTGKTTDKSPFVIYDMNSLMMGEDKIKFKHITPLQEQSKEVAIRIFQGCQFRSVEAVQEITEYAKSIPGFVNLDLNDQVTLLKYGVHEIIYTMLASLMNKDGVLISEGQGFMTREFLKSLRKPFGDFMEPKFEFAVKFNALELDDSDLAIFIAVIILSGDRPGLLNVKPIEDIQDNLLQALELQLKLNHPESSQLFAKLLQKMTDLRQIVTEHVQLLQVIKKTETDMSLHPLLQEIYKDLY
Outline: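 Reporter cells (nonhuman mammalian, engineered PPAR receptor with luciferase linked to response promoter) pre-incubated 4–6 h at 37 °C, 5% CO2 in medium with 10% charcoal-stripped FBS. Medium replaced with compound-containing screening medium, 22–24 h at 37 °C, then luciferase detection reagent, luminescence read. Multi-point dose-response for EC50; mean ± SEM of at least two separate experiments in triplicate.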

[11] = target: Voltage-gated inwardly rectifying potassium channel KCNH2 (Homo sapiens, UniProt Q12809); assay: Inhibition of human ERG stably expressed in CHOK1 cells assessed as tail current amplitude at 0.1 to 10 uM incubated for 5 mins measured after deploarization to +20 mV for 2s followed by 1s pulse to -40 mV with holding potential of -80 mV by Qpatch clamp assay; type: cell-based
Outline: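 Whole-cell automated patch clamp at room temperature. CHO-K1 cells were detached with trypsin and held in serum-free medium. Intracellular solution was KCl/EGTA/MgATP/HEPES at pH 7.2; extracellular solution was NaCl/KCl/CaCl2/glucose/HEPES at pH 7.4, applied first for 5 min. Compound given at 0.1, 1 and 10 μM in rising order, 5 min each, on the same cell. Percent inhibition taken from tail current before and after compound. E-4031 reference. Run in duplicate.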

[12] = Toxicity in STZ-induced diabetic retinopathy Brown Norway rat model at 25 mg/kg, ip administered for 1 month starting at 2 weeks post STZ challenge; type: organism-based; conditions: in vivo, 336 h
Rattus norvegicus = assay: Protection against STZ-induced diabetic retinopathy Brown Norway rat model assessed as reduction in vascular leakage by measuring retinal vascular permeability at 25 mg/kg, ip administered daily for 4 weeks starting at 2 weeks post STZ challenge measured per mg of total retinal protein by Evan blue dye based assay (reference value: 0.090 +/- 0.015 microg); type: functional
Outline: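 Male Brown Norway rats aged 8 weeks (legend: 7–8 weeks) made diabetic with STZ 55 mg/kg i.p.; blood glucose >350 mg/dl at day 3. Starting 2 weeks after STZ, daily i.p. compound or same-volume vehicle for 4 weeks. Under ketamine/xylazine, Evans blue 30 mg/ml at 1 µl/g given i.v. via femoral vein and circulated 2 h. Perfusion with 1% paraformaldehyde in citrate buffer, pH 4.2, at 37°C. Retina extracted in formamide 18 h at 70°C, ultracentrifuged, A620 read. Dye amount from a standard curve, normalized to total protein. Groups compared by Student's t-test, mean ± SD.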

661W = assay: Cytotoxicity against mouse 661W cells assessed as cell death at 200 uM incubated for overnight by colorimetric enzyme coupled LDH assay; type: cell-based

hERG (KCNH2), sequence (Q12809 whole entry): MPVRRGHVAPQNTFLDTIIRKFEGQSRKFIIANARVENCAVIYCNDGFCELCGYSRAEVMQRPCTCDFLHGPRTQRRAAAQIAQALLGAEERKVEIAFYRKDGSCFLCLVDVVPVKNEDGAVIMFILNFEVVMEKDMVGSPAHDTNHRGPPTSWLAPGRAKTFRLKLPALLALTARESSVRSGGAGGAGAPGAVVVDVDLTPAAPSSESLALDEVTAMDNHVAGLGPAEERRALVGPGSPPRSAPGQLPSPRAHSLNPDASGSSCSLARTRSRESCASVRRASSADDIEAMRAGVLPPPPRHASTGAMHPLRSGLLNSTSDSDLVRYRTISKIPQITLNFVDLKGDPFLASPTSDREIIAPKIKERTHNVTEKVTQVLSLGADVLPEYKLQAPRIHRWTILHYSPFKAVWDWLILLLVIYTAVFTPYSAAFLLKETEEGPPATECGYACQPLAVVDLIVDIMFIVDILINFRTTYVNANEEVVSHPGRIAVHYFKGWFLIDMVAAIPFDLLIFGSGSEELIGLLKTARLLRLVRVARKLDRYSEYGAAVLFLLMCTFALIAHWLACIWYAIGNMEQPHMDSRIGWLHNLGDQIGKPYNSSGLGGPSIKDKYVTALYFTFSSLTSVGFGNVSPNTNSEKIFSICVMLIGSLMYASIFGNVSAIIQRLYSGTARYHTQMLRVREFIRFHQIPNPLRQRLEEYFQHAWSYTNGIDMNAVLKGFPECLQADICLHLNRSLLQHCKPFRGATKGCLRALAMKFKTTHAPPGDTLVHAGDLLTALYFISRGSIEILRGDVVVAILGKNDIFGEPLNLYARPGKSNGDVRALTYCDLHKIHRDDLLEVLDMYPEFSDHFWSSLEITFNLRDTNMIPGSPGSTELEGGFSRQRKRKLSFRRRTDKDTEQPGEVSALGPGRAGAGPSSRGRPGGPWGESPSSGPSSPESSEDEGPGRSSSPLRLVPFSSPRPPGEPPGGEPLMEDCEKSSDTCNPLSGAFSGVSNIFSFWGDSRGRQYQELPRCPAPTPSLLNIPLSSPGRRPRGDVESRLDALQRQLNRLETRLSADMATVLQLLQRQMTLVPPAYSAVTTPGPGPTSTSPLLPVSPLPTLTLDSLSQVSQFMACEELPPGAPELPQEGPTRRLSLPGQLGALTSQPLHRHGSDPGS
Voltage-gated inwardly rectifying potassium channel KCNH2, sequence (Q12809 whole entry): as above

Row | Structure (SMILES) | inhibition at 5 min, 10 µM (hERG (KCNH2)) | EC50 [1] | Stability [2] | EC50 [3] | Stability [4] | -TdeltaS [5] | t1/2 [6] | EC50 [7] | Activity [8] | t1/2 [9] | EC50 [10] | inhibition (INH) [11] | Activity [12] | Activity (Rattus norvegicus) | Activity (661W)
1 | Cc1cc(CNc2cccc(C(=O)O)c2)ccc1OCc1ccc(F)cc1 | 10% | 93 nM | Stable | 37 nM | Stable | -1.65 kcal/mol |  |  |  |  |  |  |  |  | 
2 | COc1ccc(COc2ccc(CNc3cccc(C(=O)O)c3)cc2)cc1 | 10% | 300 nM |  | 4430 nM |  | 5.71 kcal/mol | > 1 h | > 100000 nM | 4.68% | > 1 h | > 100000 nM | Not Active | Non-Toxic | 0.062 µg | Non-Toxic
